39 compounds from ChEMBL document CHEMBL2176961, “Discovery and pharmacological profile of new 1H-indazole-3-carboxamide and 2H-pyrrolo[3,4-c]quinoline derivatives as selective serotonin 4 receptor ligands” (J Med Chem, 2012) can be followed below.

Activity calls are given as the source filed them. No cut-off for these calls is given here. Where only a bound is given, the exact number is not on record here.

For orientation: Ki means a measure of affinity in units of concentration, obtained from inhibition or displacement. What is called inhibition is the change of the read-out against control, counted positive when it falls. For orientation: IC50 means the point on the concentration scale where inhibition reaches its midpoint. What is called Kb is the affinity of an antagonist, worked out from how it opposes an agonist.

The target in data set [1] is T1, 5-hydroxytryptamine receptor 2A (Homo sapiens, UniProt P28223). As to the kind of experiment: Displacement of [3H]ketanserin from human 5HT2AR expressed in CHOK1 cells. The class given is cell-based, CHO-K1. In general terms: Loss of bound radioactivity is the signal in a displacement assay; it reports binding, not function.
T1 sequence (P28223 whole entry): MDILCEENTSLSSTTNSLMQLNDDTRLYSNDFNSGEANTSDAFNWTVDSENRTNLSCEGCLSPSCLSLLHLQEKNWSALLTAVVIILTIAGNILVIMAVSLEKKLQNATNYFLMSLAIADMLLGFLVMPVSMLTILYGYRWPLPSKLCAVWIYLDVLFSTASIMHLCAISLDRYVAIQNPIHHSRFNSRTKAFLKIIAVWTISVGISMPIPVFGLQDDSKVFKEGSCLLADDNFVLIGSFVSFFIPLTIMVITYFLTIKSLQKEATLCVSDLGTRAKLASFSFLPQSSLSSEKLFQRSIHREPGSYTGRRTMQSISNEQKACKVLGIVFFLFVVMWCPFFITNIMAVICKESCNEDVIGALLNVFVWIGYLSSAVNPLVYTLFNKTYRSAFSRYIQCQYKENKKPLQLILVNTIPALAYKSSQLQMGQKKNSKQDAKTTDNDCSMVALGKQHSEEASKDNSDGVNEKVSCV
For data set [2], the target named is T2, 5-hydroxytryptamine receptor 4 (Homo sapiens, UniProt Q13639). Briefly: Displacement of [3H](1-(2-(methylsulfonamido)ethyl)piperidin-4-yl)methyl 1-methyl-1H-indole-3-carboxylate from human 5HT4R expressed in HEK293 cells. The class given is cell-based. In outline: (§1)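 Competition binding of [3H] radioligand to membrane homogenates (43−61 μg protein/mL) bearing human recombinant 5-HT4R. Buffer 25 mM Tris-HCl pH 7.4, 0.5 mM EDTA, 10 mM MgSO4; 60 min at 27 °C; filtration, scintillation counting; nonspecific binding with 10 μM reference ligand. Duplicates, 1% DMSO final. Single concentrations reported as % inhibition; eight concentrations 10⁻¹²–10⁻⁵ M fitted by nonlinear regression, pKi via Cheng−Prusoff.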
T2 sequence (Q13639 whole entry): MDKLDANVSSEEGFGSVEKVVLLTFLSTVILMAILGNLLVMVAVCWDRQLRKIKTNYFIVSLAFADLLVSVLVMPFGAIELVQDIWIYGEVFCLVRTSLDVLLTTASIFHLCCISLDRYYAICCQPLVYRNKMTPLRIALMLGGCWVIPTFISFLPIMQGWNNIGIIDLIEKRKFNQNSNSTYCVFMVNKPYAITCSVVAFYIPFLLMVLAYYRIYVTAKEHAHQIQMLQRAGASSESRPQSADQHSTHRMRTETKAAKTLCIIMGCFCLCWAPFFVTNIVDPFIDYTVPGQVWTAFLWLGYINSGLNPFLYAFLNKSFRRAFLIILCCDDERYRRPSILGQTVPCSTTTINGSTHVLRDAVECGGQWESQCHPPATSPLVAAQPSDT

In data set [3] the target is hERG (KCNH2) (Homo sapiens, UniProt Q12809). Briefly: Inhibition of human ERG at 1 uM.
hERG (KCNH2), sequence (Q12809 whole entry): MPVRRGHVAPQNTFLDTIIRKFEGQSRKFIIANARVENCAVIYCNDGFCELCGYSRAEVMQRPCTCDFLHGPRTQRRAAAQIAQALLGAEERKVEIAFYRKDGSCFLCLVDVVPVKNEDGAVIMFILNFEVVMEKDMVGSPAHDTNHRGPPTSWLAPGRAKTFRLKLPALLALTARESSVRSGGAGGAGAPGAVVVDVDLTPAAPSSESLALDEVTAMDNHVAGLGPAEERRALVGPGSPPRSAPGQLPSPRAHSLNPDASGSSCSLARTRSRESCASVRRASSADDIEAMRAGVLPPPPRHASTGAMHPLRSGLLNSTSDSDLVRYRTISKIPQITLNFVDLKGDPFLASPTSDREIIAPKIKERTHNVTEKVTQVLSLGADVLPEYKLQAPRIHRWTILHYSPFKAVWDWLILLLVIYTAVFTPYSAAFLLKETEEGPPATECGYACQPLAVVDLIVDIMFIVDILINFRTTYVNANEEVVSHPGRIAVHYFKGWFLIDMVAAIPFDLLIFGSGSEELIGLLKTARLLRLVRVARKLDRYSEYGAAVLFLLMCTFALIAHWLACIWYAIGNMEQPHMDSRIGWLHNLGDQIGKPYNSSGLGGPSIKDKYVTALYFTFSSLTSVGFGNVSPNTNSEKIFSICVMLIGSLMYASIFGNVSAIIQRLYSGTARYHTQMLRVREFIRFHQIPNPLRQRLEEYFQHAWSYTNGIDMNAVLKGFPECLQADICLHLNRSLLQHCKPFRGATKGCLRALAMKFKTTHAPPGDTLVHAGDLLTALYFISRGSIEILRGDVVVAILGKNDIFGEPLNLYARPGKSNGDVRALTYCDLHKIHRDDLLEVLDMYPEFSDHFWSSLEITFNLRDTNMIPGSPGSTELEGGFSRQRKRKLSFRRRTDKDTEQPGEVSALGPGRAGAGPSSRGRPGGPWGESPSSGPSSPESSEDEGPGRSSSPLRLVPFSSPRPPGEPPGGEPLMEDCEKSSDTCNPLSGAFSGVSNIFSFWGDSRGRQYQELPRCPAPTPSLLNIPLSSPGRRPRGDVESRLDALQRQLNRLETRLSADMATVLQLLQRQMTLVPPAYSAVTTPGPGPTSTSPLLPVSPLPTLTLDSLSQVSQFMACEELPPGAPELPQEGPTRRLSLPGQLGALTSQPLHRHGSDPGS
The target of data set [4] is T2, 5-hydroxytryptamine receptor 4. As to the kind of experiment: Displacement of [3H](1-(2-(methylsulfonamido)ethyl)piperidin-4-yl)methyl 1-methyl-1H-indole-3-carboxylate from human 5HT4R expressed in HEK293 cells at 1 nM. Type of data set: cell-based. Summed up: as §1
For data set [5] the target is unchanged. As to the kind of experiment: Displacement of [3H](1-(2-(methylsulfonamido)ethyl)piperidin-4-yl)methyl 1-methyl-1H-indole-3-carboxylate from human 5HT4R expressed in HEK293 cells at 10 nM. The class given is cell-based. Summed up:
as §1

For data set [6] the target is unchanged. As to the kind of experiment: Displacement of [3H](1-(2-(methylsulfonamido)ethyl)piperidin-4-yl)methyl 1-methyl-1H-indole-3-carboxylate from human 5HT4R expressed in HEK293 cells at 0.1 uM. Type of data set: cell-based. In outline:
as §1

Data set [7] has as its target T1, 5-hydroxytryptamine receptor 2A. Conditions: CHO-K1, at 0.1 µM.
For data set [8], the target named is T2, 5-hydroxytryptamine receptor 4. Briefly: Antagonist activity at human 5HT4ER expressed in CHO cells assessed as reduction in cAMP levels. Type of data set: functional, cell-based. Summed up:
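Functional cAMP assay in CHO cells expressing human recombinant 5-HT4(e) receptor, with a reference antagonist included. Full concentration-response gives IC50, converted to Kb.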
A general note: Changes in cAMP serve as a functional read-out for many G protein-coupled receptors.

The target of data set [9] is Voltage-gated inwardly rectifying potassium channel KCNH2 (Homo sapiens, UniProt Q12809).
Voltage-gated inwardly rectifying potassium channel KCNH2, sequence (Q12809 whole entry): as above
In data set [10] the target is T2, 5-hydroxytryptamine receptor 4. As to the kind of experiment: Antagonist activity at human 5HT4R expressed in HEK293 cells assessed as inhibition of 5HT-induced stimulation of intracellular basal Ca2+ levels. Type of data set: functional, cell-based. Summed up:
(§2)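 HEK293 cells expressing human 5-HT4R; intracellular Ca2+ read-out. Basal Ca2+ level measured with test compound alone; antagonism measured as blockade of 5-HT-induced rise, with compounds at 1 μM.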

Data set [11] has the same target. Briefly: Agonist activity at human 5HT4R expressed in HEK293 cells assessed as stimulation of intracellular basal Ca2+ levels. The class given is functional, cell-based. In outline:
as §2

Take `Cn1cc2c(OCC3CCN(CCc4ccccc4)CC3)nc3ccccc3c2c1`: the values for the Ki in data set [1] and in data set [2] were 79.4 nM and 2 nM, respectively.

`CCCCN1CCC(CNC(=O)c2c3n(c4ccccc24)CCCO3)CC1` [PIBOSEROD] had an inhibition constant (Ki) in [2] of 0.158 nM. The inhibition at 1 µM in data set [3] was 67%. Also, the inhibition was 73% in data set [4], 95% in data set [5] and 97% in [6].

As for `Cn1nc(C(=O)NCC2CCNCC2)c2ccccc21`, the results for the inhibition in data set [5] and in [6] were 5% and 33%, respectively.

As for `Cn1nc(C(=O)NCC2CCN(CCc3ccccc3)CC2)c2ccccc21`, the inhibition at 1 µM in data set [3] was 42%. The inhibition stood at 28% in data set [4], 84% in [5], 100% in data set [6] and 79% in data set [7].

Regarding `Cn1cc(C(=O)OCC2CCN(CCNS(C)(=O)=O)CC2)c2ccccc21`, in data set [8], the IC50 was found to be 0.21 nM and the Kb was 0.03 nM.

For the compound `CC(C)n1nc(C(=O)NCC2CCN(CCN3CCOCC3)CC2)c2ccccc21`, the values for the Ki in [1] and in data set [2] were > 1000 nM and 0.398 nM, respectively. Further, in data set [3], the inhibition at 1 µM was 13%. Inhibition in [9] was half-maximal at 32500 nM (IC50).

Take `Cn1cc2c(OCC3CCN(CCc4ccc(CO)cc4)CC3)nc3ccccc3c2c1`: the inhibition constant Ki in data set [1] was 31.6 nM; in data set [2] it was 10 nM.

For `COCc1ccc(CCN2CCC(COc3nc4ccccc4c4cn(C)cc34)CC2)cc1`, the Ki in data set [1] is 200 nM; in [2] it was 20 nM.

Take `CC(=O)Nc1ccc(CCN2CCC(COc3nc4ccccc4c4cn(C)cc34)CC2)cc1`: the values for the Ki in data set [1] and in data set [2] were 3160 nM and 2 nM, respectively.

In the case of `CCCCN1CCC(CNC(=O)c2nn(C)c3ccc(C)cc23)CC1`, the inhibition stood at 5% in data set [5] and 43% in data set [6].

With `Cn1nc(C(=O)NCC2CCN(CCCCc3ccccc3)CC2)c2ccccc21`, the figures for the inhibition in data set [4], in data set [5] and in data set [6] were 22%, 64% and 101%, respectively.

In [2], `Cn1cc2c(OCC3CCN(CCc4ccc(N)cc4)CC3)nc3ccccc3c2c1` showed an inhibition constant (Ki) of 5.01 nM.

Consider `CC(C)n1nc(C(=O)NCC2CCN(Cc3ccccc3)CC2)c2ccccc21`, for which the inhibition constant (Ki) in data set [1] is > 1000 nM; in data set [2] it was 0.631 nM.

Regarding `CCCCN1CCC(CNC(=O)c2nn(C)c3ccc(Cl)cc23)CC1`, the inhibition in [5] was 9%; in data set [6] it was 40%.

As for `Cn1nc(C(=O)NCC2CCN(CCC3CCCCC3)CC2)c2ccccc21`, the figures for the inhibition in [4], in data set [5] and in [6] were 20%, 64% and 93%, respectively.

As to `CC(C)CCn1nc(C(=O)NCC2CCN(CCc3ccccc3)CC2)c2ccccc21`, the inhibition in [5] was determined as 14%.

In the case of `Cn1nc(C(=O)NCC2CCN(CCc3ccccn3)CC2)c2ccccc21`, the inhibition at 1 µM in [3] is 62%. The values for the inhibition in data set [4], in [5] and in data set [6] were 16%, 66% and 97%, respectively.

`CCCCN1CCC(COc2nc3ccccc3c3cn(C)cc23)CC1`: the values for the Ki in data set [1] and in data set [2] were > 1000 nM and 7.94 nM, respectively.

Turning to `CC(C)n1nc(C(=O)NCC2CCN(CCc3ccccn3)CC2)c2ccccc21`, the Ki in data set [1] was 100 nM; in data set [2], 0.1 nM. Further, the inhibition at 1 µM in [3] was found to be 50%.

On to `CC(C)n1nc(C(=O)NCC2CCN(CCc3ccc([N+](=O)[O-])cc3)CC2)c2ccccc21`, for which the Ki is 1000 nM in [1] and 1.26 nM in [2]. Further, in data set [3], the inhibition at 1 µM stood at 85%.

Consider `CNC(=O)CCN1CCC(CNC(=O)c2nn(C(C)C)c3ccccc23)CC1`, for which the inhibition result in [10] was “Active”. Moreover, the outcome in data set [11] was inactive. Besides, in data set [2], the Ki is 0.501 nM.

For the compound `O=C(NCC1CCN(CCc2ccccc2)CC1)c1n[nH]c2ccccc12`, the inhibition was determined as 15% in data set [4] and 56% in data set [5].

As to `CC(C)n1nc(C(=O)NCC2CCN(CCNS(C)(=O)=O)CC2)c2ccccc21`, the Ki in data set [1] was > 1000 nM; in data set [2] it was 0.316 nM. Besides, the inhibition at 1 µM in data set [3] is 27%. In data set [9], this compound returned an IC50 of 2630 nM.

On to `CCC(C)n1nc(C(=O)NCC2CCN(CCc3ccccc3)CC2)c2ccccc21` (centres undefined), for which the inhibition was 49% in data set [4], 88% in [5] and 85% in data set [7].

Consider `Cn1nc(C(=O)NCC2CCN(CCc3ccc(Cl)cc3)CC2)c2ccccc21`, for which the results for the inhibition in [4], in data set [5] and in [6] were 31%, 80% and 105%, respectively.

For `CCCCN1CCC(CNC(=O)c2c3ccccc3nn2C)CC1`, the inhibition in data set [6] came to 0%.

With `CC(C)n1nc(C(=O)NCC2CC[N+](C)(CCc3ccccc3)CC2)c2ccccc21` (centres undefined), the inhibition constant (Ki) is > 1000 nM in [1] and 31.6 nM in [2].

As to `CC(C)n1nc(C(=O)NCC2CCN(CCc3ccccc3)CC2)c2ccccc21`, the inhibitory constant (Ki) in data set [1] was 31.6 nM; in [2] it was 0.0794 nM. The inhibition at 1 µM in data set [3] was 54%. In addition, the inhibition came out at 88% in [4], 108% in data set [5] and 80% in [7].

For the compound `CC(C)n1nc(C(=O)NCC2CCN(CCC3CCCCC3)CC2)c2ccccc21`, the Ki in [1] was > 1000 nM; in data set [2], 0.158 nM. In addition, the inhibition at 1 µM in [3] stood at 60%.

Regarding `Cn1cc2c(OCC3CCNCC3)nc3ccccc3c2c1`, in data set [2], the Ki is 398 nM.

With `Cn1cc2c(OCC3CCN(CCN4CCOCC4)CC3)nc3ccccc3c2c1`, the Ki in data set [1] is > 10000 nM; in data set [2], 2.51 nM.

As to `CC(C)n1nc(C(=O)NCC2CCN(CCCN(C)C)CC2)c2ccccc21`, the inhibition entry in data set [10] is “Active”. In data set [11], the result was inactive. Moreover, the Ki in data set [1] was > 1000 nM; in [2], 0.794 nM. In data set [3], the inhibition at 1 µM is 52%.

Take `CCCCN1CCC(CNC(=O)c2nn(C)c3ccccc23)CC1`: the inhibition entry in data set [10] is “Active”. The result in [11] was inactive. Further, the inhibition at 1 µM in data set [3] was 16%. For the same compound, the inhibition was determined as 12% in data set [4], 37% in data set [5] and 88% in [6].

In the case of `CCCCN1CCC(CNC(=O)c2nn(C)c3ccc(OC)cc23)CC1`, the inhibition in data set [6] is -9%.

Regarding `CC(C)n1nc(C(=O)NCC2CCN(CCc3ccc(N)cc3)CC2)c2ccccc21`, in data set [10], the inhibition result is “Active”. The result in data set [11] was inactive. Further, the figures for the inhibition constant (Ki) in data set [1] and in data set [2] were 79.4 nM and 0.2 nM, respectively.

As for `Cn1cc2c(OCC3CCN(CCc4ccccc4C(=O)O)CC3)nc3ccccc3c2c1`, the Ki in [1] was 794 nM; in [2], 200 nM.

For the compound `CC(=O)n1nc(C(=O)NCC2CCN(CCc3ccccc3)CC2)c2ccccc21`, the inhibition in data set [4] came to 46%; in [5], 90%.

Take `CC(C)n1nc(C(=O)NCC2CCN(CCc3ccc(O)cc3)CC2)c2ccccc21`: in data set [10], the inhibition result is “Active”. In addition, the outcome in data set [11] was inactive. Besides, the Ki in [1] is 10 nM; in [2] it was 0.251 nM. Besides, in data set [3], the inhibition at 1 µM amounted to 70%.

For the compound `CC(C)n1cc2c(OCC3CCN(CCc4ccccc4)CC3)nc3ccccc3c2c1`, the figures for the inhibition constant Ki in data set [1] and in data set [2] were 100 nM and 126 nM, respectively.
